Source: PubChem
An excerpt weighted towards active compounds, which were near 1.9% of everything screened.
DSG3 Ab inh = blocks pemphigus antibody binding to human desmoglein-3. P32926. DSG3-coupled beads, scFv-anti-DSG3-GFP binding, flow cytometry; active compounds read low. binding (percent of control), % at 10 µM. actives 0.48% (n = 310,000). AID 588358;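 active means binding more than 3 SD below its plate's average and above zero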;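 further: hits lower antibody fragment binding to DSG3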
TbMetRS inhib = blocks T. brucei methionyl-tRNA synthetase activity. AID 624268. purified T. brucei MetRS, ATP depletion, Kinase-Glo luminescence. actives 0.4% (n = 360,000). inhibition, % at 11.9 µM;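 active means inhibition above a per-plate cutoff of the control wells' mean inhibition plus 3 SD, cut at about 5.5% in these data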;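 further: 0% = DMSO wells median and 100% = median of wells with control inhibitor compound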
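technique = Kinase-Glo luminescence, ATP depletion format | system = purified MetRS (methionyl-tRNA synthetase) enzyme from Trypanosoma brucei | timing = 15 min preincubation, 2 h reaction, all 25 °C | evaluation = percent inhibition versus plate control medians | dosing = single dose, 11.9 µM final nominal, 0.9% final DMSO | also added = substrates ATP, L-methionine and bulk Escherichia coli tRNA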
NadD block = inhibitors of Staphylococcus aureus NadD; inhibition, % at 20 µM; AID 602399; purified NadD enzyme, colorimetric absorbance read-out; actives 0.78% (n = 360,000); in the data active means inhibition above about 26%
Rce1 inh = inhibitors of yeast Ras-converting enzyme | actives 0.27% (n = 290,000) | yeast membranes, quenched prenylated peptide cleavage fluorescence | Q03530 | calls only;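 active means fall in fluorescence gain of 50% or more versus controls, with final raw signal at or below 3038400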;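 further: plate controls were neutral control wells for no effect and wells lacking membranes for full effect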
Target sequence (Q03530 whole entry, looked up): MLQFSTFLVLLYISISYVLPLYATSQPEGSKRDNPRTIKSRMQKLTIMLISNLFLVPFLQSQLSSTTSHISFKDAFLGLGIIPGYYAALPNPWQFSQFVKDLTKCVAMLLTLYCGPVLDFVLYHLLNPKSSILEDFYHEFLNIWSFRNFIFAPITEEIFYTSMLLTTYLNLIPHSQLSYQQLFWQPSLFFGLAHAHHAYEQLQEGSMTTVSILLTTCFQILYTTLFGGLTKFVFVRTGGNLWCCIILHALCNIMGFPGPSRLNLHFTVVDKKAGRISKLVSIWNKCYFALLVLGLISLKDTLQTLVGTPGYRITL
HCV core dimer = blocks dimerization of HCV core protein. TR-FRET GST/Flag-core106 dimerization, 1536-well. actives 0.33% (n = 300,000). AID 1899. inhibition, % at 5 µM;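 active means inhibition above the mean of all tested compounds plus 3 SD, set per screening campaign, cut at about 45% in these data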
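Assay system: Tagged HCV core106 pair (GST and Flag) | Buffer or medium: KF-containing HEPES buffer, pH 7.45, DTT, CHAPS, BSA | Also added: Eu donor and XL665 acceptor anti-tag antibodies | Dosing: One concentration, 5 µM, in 0.5% DMSO | Timing: 4 h at 22.5 °C | Technique: TR-FRET 671 and 617 nm emission | Repeats: Singlicate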
TbMetRS confirm = Trypanosoma brucei MetRS inhibition confirmed; shares compounds with TbMetRS inhib; T. brucei MetRS enzyme, luminescence (ATP depletion); inhibition, % at 11.9 µM; actives 93% (n = 1,400); AID 624412; in the data active means inhibition above about 7%
Jurkat tox = Jurkat T cell cytotoxicity for MetRS hits | shares compounds with TbMetRS inhib | Jurkat cells viability, ATP luminescence | inhibition, % at 8.3 µM | actives 12% (n = 1,400); in the data active means inhibition above about 15%;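 further: 0% = vehicle and 100% = reference inhibitor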
Tb MetRS inh FP = T. brucei MetRS inhibition, orthogonal assay. shares compounds with TbMetRS inhib. purified T. brucei MetRS, fluorescence polarization. inhibition, % at 11.9 µM. actives 44% (n = 1,400). AID 651607; in the data active means inhibition above about 17%;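 further: 0% = vehicle wells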
The depositor's hits bear a star.

`S=c1nc(-c2sccc2OCc2ccc(Cl)cc2Cl)[nH][nH]1` gave DSG3 Ab inh 97, TbMetRS inhib 8.6*, NadD block 7, Rce1 inh inactive, HCV core dimer 10, TbMetRS confirm 13*, Jurkat tox 1 and Tb MetRS inh FP 0.
`Cc1ccc2c(c1)N(CC(=O)NCC1CCCO1)C(=O)C(C)O2` (configuration not stated) gave DSG3 Ab inh 106, TbMetRS inhib 1, NadD block 0, Rce1 inh inactive and HCV core dimer -2.
`O=C(CCS(=O)(=O)c1cc(Br)cc2c1N(C(=O)C1CC1)CC2)NCC1CCCO1` (configuration not stated) gave DSG3 Ab inh 108, TbMetRS inhib -2, NadD block -2, Rce1 inh inactive and HCV core dimer -4.
For CC(C)COc1ccc(-c2nn(-c3ccccc3)cc2/C=C2/SC(=S)N(CC(=O)O)C2=O)cc1 the results were DSG3 Ab inh 108, TbMetRS inhib 0, NadD block 16, Rce1 inh inactive and HCV core dimer 20.
Screening CCN(CC(=O)Nc1c(F)cccc1F)C(=O)c1ccc(-n2cncn2)c([N+](=O)[O-])c1 returned DSG3 Ab inh 104, TbMetRS inhib 2, NadD block -2, Rce1 inh inactive and HCV core dimer -3.
Screening O=[N+]([O-])c1ccc2nc(SCc3cn4ccccc4n3)[nH]c2c1 returned DSG3 Ab inh 96, TbMetRS inhib 17*, NadD block -6, Rce1 inh inactive, HCV core dimer 4, TbMetRS confirm 35*, Jurkat tox -3 and Tb MetRS inh FP 21*.
`CCNc1nc2nc3ccc(C)cn3c(=O)c2cc1C(=O)NCC1CCCO1` (configuration not stated) gave DSG3 Ab inh 104, TbMetRS inhib -1, NadD block -9, Rce1 inh inconclusive and HCV core dimer 1.
Screening O=C1CC(c2ccc(F)cc2)CC2=C1C(c1ccc([N+](=O)[O-])o1)Nc1ccccc1N2 (configuration not stated) returned DSG3 Ab inh 101, TbMetRS inhib 6.9*, NadD block -1, Rce1 inh inactive, HCV core dimer 3, TbMetRS confirm 1, Jurkat tox 3 and Tb MetRS inh FP 1.
For C=CCSc1nc(N)c(C#N)c(-c2ccccc2)c1C#N the results were DSG3 Ab inh 81*, TbMetRS inhib 0, NadD block -3, Rce1 inh inactive and HCV core dimer -2.
`O=C(Nc1cccc(S(=O)(=O)N2CCCC2)c1)c1ccc2ccccc2n1` gave DSG3 Ab inh 110, TbMetRS inhib 1, NadD block -4, Rce1 inh inactive and HCV core dimer 5.
Screening O=C(N=Nc1c(O)[nH]c2ccc(Br)cc12)c1ccccc1-n1cccc1 returned DSG3 Ab inh 91, TbMetRS inhib 8.6*, NadD block 9, Rce1 inh inactive, HCV core dimer 4, TbMetRS confirm 26*, Jurkat tox 76* and Tb MetRS inh FP 12.
Cc1[nH]c2ccccc2c1/C=N/Nc1ccc([N+](=O)[O-])cc1 was read as TbMetRS inhib 9.6*, NadD block 5, Rce1 inh inactive, HCV core dimer -23, TbMetRS confirm 12*, Jurkat tox 9 and Tb MetRS inh FP 71*.
O=C(NCC1CC1)C1(C(F)(F)F)CC(CCc2ccccc2)CCCO1 (configuration not stated) was read as DSG3 Ab inh 94, TbMetRS inhib 0, NadD block -4, Rce1 inh inactive and HCV core dimer 10.
For Cc1ccc2nc(-c3ccc(SCC(=O)O)nc3)[nH]c2c1 the results were DSG3 Ab inh 96, TbMetRS inhib 10*, NadD block 1, Rce1 inh inactive, HCV core dimer -3, TbMetRS confirm 21*, Jurkat tox -3 and Tb MetRS inh FP 4.
CCCCn1c(-c2cccc(Br)c2)nc2cc3[nH]c(=O)c(C(C)C)nc3cc21 was read as DSG3 Ab inh 91, TbMetRS inhib 0, NadD block 14, Rce1 inh inactive and HCV core dimer 4.
`COC(=O)/C(=C\Nc1ccc(OC)cc1)NC(=O)c1ccc(Cl)cc1Cl` gave DSG3 Ab inh 108, TbMetRS inhib 20*, NadD block -7, Rce1 inh inactive, HCV core dimer -10, TbMetRS confirm 57*, Jurkat tox 7 and Tb MetRS inh FP 30*.
`CC1CCCC(NC(=O)COC(=O)c2ccc3ccccc3n2)C1C` (configuration not stated) gave DSG3 Ab inh 109, TbMetRS inhib 0, NadD block 0, Rce1 inh inactive and HCV core dimer -1.
Cc1ccc(C2=NN(C(=O)CCC(=O)O)C(c3cccs3)C2)cc1 (configuration not stated) was read as DSG3 Ab inh 100, TbMetRS inhib 0, NadD block -1, Rce1 inh inactive and HCV core dimer 5.
O=C(NC1CCCCC1)c1cccc2c1C(=O)c1ccc(N3CCC(Cc4ccccc4)CC3)cc1S2(=O)=O was read as DSG3 Ab inh 134, TbMetRS inhib 0 and NadD block 25.
O=C(C/C=N\OCc1ccc([N+](=O)[O-])cc1)Nc1ccc(Br)cc1 was read as DSG3 Ab inh 98, TbMetRS inhib 83*, NadD block -11, HCV core dimer 2, TbMetRS confirm 101*, Jurkat tox -1 and Tb MetRS inh FP 91*.
Cc1ccc(C)c(NC(=O)CN(C)C(=O)Cc2ccc(Cl)cc2Cl)c1 was read as DSG3 Ab inh 101, TbMetRS inhib -1, NadD block -2, Rce1 inh inactive and HCV core dimer -10.
`Cc1cc(C)cc(N(CC(=O)NC(C)(C)C)C(=O)CCC(=O)Nc2ccccn2)c1` gave DSG3 Ab inh 113, TbMetRS inhib -1, NadD block -2, Rce1 inh inactive and HCV core dimer -1.
Screening CC(C)(C)Sc1ccc(N)nc1 returned DSG3 Ab inh 102, TbMetRS inhib 0, NadD block -2, Rce1 inh inactive and HCV core dimer 4.
`O=C(NC1CCCCC1)N1CCCCCCC1` gave DSG3 Ab inh 95, TbMetRS inhib -2, NadD block -3, Rce1 inh inactive and HCV core dimer -3.
`O=C(CNC(=O)c1ccc(Br)cc1)N/N=C/c1ccc[nH]1` gave DSG3 Ab inh 68, TbMetRS inhib 23*, NadD block 2, Rce1 inh inactive, HCV core dimer -3, TbMetRS confirm 47*, Jurkat tox 10 and Tb MetRS inh FP 22*.
